NPY-Y2 antag = NPY-Y2 receptor antagonists, primary screen, cell-based. Neuropeptide Y receptor type 2 (Homo sapiens), P49146. NPY-Y2 expressing cells, antagonist mode. hit rate 0.99% among 140,000. inhibition, % at 2.7 µM;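 further: 0% = vehicle with agonist challenge and 100% = reference antagonist with challenge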
NPY-Y2 PAM-ag = NPY-Y2 potentiators or agonists, primary screen, cell-based. activation, % at 3.6 µM. AID 1359, 2008. hit rate 0.45% among 220,000. cells expressing NPY-Y2, potentiator/agonist read-out. Neuropeptide Y receptor type 2 (Homo sapiens), P49146; in the data active means activation above about 27%;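 further: cells stimulated with NPY near EC25 plus isoproterenol at EC100; 0% = vehicle plus submaximal agonist and 100% = vehicle plus saturating agonist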
NPY-Y1 PAM-ag = NPY-Y1 receptor potentiators or agonists, primary screen, cell-based. Neuropeptide Y receptor type 1 (Homo sapiens), P25929. NPY-Y1 expressing cells, potentiator/agonist activation. activation, % at 3.6 µM. hit rate 0.37% among 220,000; in the data active means activation above about 33%, passing the limit was not always enough;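 further: cells stimulated with NPY at EC10 then isoproterenol at EC100; 0% = low agonist plus stimulus and 100% = saturating agonist plus stimulus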
Target sequence (P25929 whole entry, looked up): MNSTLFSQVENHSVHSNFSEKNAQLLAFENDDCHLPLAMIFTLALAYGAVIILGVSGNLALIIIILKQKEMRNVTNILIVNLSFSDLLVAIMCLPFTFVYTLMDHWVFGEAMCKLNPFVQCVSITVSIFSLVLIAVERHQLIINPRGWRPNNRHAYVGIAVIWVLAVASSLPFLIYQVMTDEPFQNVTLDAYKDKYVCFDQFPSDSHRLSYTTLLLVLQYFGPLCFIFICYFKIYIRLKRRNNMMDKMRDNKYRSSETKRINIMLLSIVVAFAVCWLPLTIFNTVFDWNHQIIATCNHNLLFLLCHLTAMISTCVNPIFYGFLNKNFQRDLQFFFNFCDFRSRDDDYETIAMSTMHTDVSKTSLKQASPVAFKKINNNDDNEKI
MT stabilize HCS = microtubule stabilizers in HeLa cells, primary screen, imaging, high-content imaging; HeLa tubulin immunostaining HCS, 24 h; share of cells brighter than vehicle mean+2SD; % tubulin-high responders, % at 10 µM; hit rate 0.83% among 200,000; AID 2205, 2009;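 active means plate Z-score above 3 for both tubulin-high and condensed-nucleus cell shares, with cell loss under 80%, at 10 µM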;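 further: anti alpha tubulin signal scored within the nucleus-defined area of each cell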
bCat nuc transl = modulators of beta-catenin nuclear translocation, primary screen, imaging, HeLa cells, immunofluorescence, high-content; hit rate 0.3% among 190,000; nuclear translocation activity, % at 5 µM;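 active means nuclear translocation activity above 50% at 5 µM, with a well cell count of 50 or more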;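 further: per-cell ratio of nuclear to cytoplasmic median beta-catenin stain intensity; plate controls were DMSO negative control for no effect and GSK-3 inhibitor IX positive control for full effect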
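Read-out: Nuclear/cytoplasmic beta-catenin signal ratio, % activation | Assay system: Human HeLa cell line | Times: 24 h compound exposure at 37°C, 5% CO2 | Signal: Fluorescence imaging of beta-catenin antibody stain plus DAPI | Dosing: 5 µM primary, 0.02–20 µM confirmation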
NPY Y1 blocker = NPY-Y1 receptor antagonists, primary screen, cell-based | inhibition, % at 3.6 µM | HEK293-CNG Y1 cells, membrane potential fluorescence; NPY at EC95, then isoproterenol | hit rate 1% among 200,000 | AID 1040, 2008;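 active means inhibition above the campaign mean inhibition of all tested compounds plus 3 SD, cut at about 20% in these data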;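 further: 0% = DMSO wells given NPY plus isoproterenol and 100% = isoproterenol alone without NPY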
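Material: Y1- and CNG-channel-expressing HEK293 cells / Probe or stimulus: NPY 25 nM then isoproterenol 1 µM plus Ro 20-1724 25 µM / Doses: 3.6 µM single dose, DMSO 0.4% / Schedule: compound incubation 1 h at room temperature, readout 45 min post-stimulation / Signal: membrane potential fluorescence / Benchmarks: isoproterenol-only wells as full block versus NPY-plus-isoproterenol wells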
NPY-Y1 ant conf = NPY-Y1 receptor antagonists, retest of hits, confirmation, HEK293-CNG cells, membrane potential fluorescence, triplicate. shares compounds with NPY Y1 blocker. hit rate 21% among 1,200. cAMP; NPY challenge against isoproterenol-raised cAMP. inhibition, % at 3.6 µM. AID 1254, 2008; in the data active means inhibition above about 20%;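 further: 0% = vehicle with agonist plus stimulus and 100% = stimulus alone without agonist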
NPY-Y2 antag ct = NPY-Y2 receptor antagonists, selectivity check, confirmation, counter-screen for NPY-Y1 antagonist project, HEK293-CNG cells, membrane potential fluorescence, triplicate; shares compounds with NPY Y1 blocker; antagonism; cells given NPY, then isoproterenol; inhibition, % at 3.6 µM; hit rate 28% among 1,200; AID 1255, 2008;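 further: 0% = DMSO with agonist challenge and 100% = reference antagonist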
The depositor's hits bear a star; / = no result shown. Only some compounds are listed: those with a hit (about 2.6% of all), similar ones and a draw of the others. Unless noted, no stated cut-off is given here; in the data, active means inhibition above about 17%; inactive means the rest.

SMILES	NPY-Y2 antag	NPY-Y2 PAM-ag	NPY-Y1 PAM-ag	MT stabilize HCS	bCat nuc transl	NPY Y1 blocker	NPY-Y1 ant conf	NPY-Y2 antag ct
CC1CCCC(NC(=O)CSc2ccc(F)cc2)C1C (centres undefined)	/	5	1	2	0	67*	5	2
O=C1NC(=O)C(CC(=O)N(Cc2ccco2)C2(C(=O)NC3CCCC3)CCCCC2)N1 (centres undefined)	6	9	-20	2	-1	1	/	/
O=C(COC(=O)CCc1c[nH]c2ccccc12)NC(c1ccccc1)c1ccccc1	6	-9	10	5	-2	5	/	/
CC1CCc2c(sc(N)c2C(=O)OC(C)C)C1 (centres undefined)	-2	-2	1	3	1	2	/	/
CCCn1nnc(NC(=O)c2cccc(Cl)c2)n1	2	-9	10	2	-1	51*	1	1
N#Cc1c(N)nc2c(c1-c1ccc(F)cc1)c(=O)nc1sccn12	/	2	2	2	-3	47*	-1	4
O=[N+]([O-])c1cc2c(c(CSc3ncccn3)c1)OCOC2	/	-7	4	3	2	24*	3	6
CSc1ccccc1C(=O)N1CCCCC1	/	-4	-1	2	4	4	/	/
CCCn1c(NC(=O)c2ccc(Cl)c(S(=O)(=O)N3CCCC3)c2)nc2ccccc21	11	-38	-74	7	8	22*	13	22*
CC(C)c1ccc(SCc2noc(C(=O)NCC3CCCO3)c2C(=O)O)cc1 (centres undefined)	9	-38	-14	2	-1	24*	10	10
CSc1nc(N2CCN(c3ccccc3Cl)CC2)c2ccccc2n1	/	-34	-64	2	0	30*	22*	27*
c1ccc(-c2nc(Sc3ncnc4c3cnn4-c3ccccc3)n[nH]2)cc1	6	-33	-51	6	-2	26*	7	9
C=CCc1ccccc1OCCCCN1CCCC1	6	17	-8	5	-2	8	/	/
COCCCNCCCCOc1c(Cl)cc(C)cc1Br	7	-10	-39	2	-2	31*	7	13
O=C(Nc1ccc(S(=O)(=O)Nc2ccc(F)cc2)cc1)c1ccc(CN2CCOCC2)cc1	/	14	-6	2	0	4	/	/
CCC(NC(=O)c1ccccc1NC(=O)c1ccccc1)C(=O)NNC(=O)c1cccnc1 (centres undefined)	/	-6	-7	/	2	/	/	/
C#CCNC(=O)C1=C[C@H](c2csc3ccccc23)C[C@H](OCCCCO)O1	/	3	-7	1	0	1	/	/
CCOC(=O)C(NC(C)=O)(Nc1ccc(S(=O)(=O)Nc2ccncn2)cc1)C(F)(F)F (centres undefined)	1	-5	3	3	-2	2	/	/
CC1CCCN(CCCOc2ccccc2-c2ccccc2)C1 (centres undefined)	/	-10	-5	2	-4	25*	14	11
Cc1ccc(S(=O)(=O)c2cc3ccccc3nc2N)cc1	/	-13	-2	6	2	2	/	/
OCC1(CCCc2ccccc2)CCN(C2CCSCC2)CC1	/	-28	-14	2	0	25*	10	12
C#CCn1c(S(=O)(=O)Cc2ccccc2Cl)nc(-c2ccccc2)c1-c1ccccc1	2	-8	-19	2	-1	2	/	/
Cc1ccc2sc(N(CCCN(C)C)C(=O)c3nc4ccccc4s3)nc2c1C	/	-7	-17	4	-2	7	/	/
Brc1ccccc1OCCOCCOc1cccc2cccnc12	7	-29	-16	2	-4	8	/	/
O=C(c1nc2ccccn2c1CN1CCCC(OCc2ccccc2)C1)N1CCCC1 (centres undefined)	/	-18	-19	1	-2	24*	12	5
SMILES	NPY-Y2 antag	NPY-Y2 PAM-ag	NPY-Y1 PAM-ag	MT stabilize HCS	bCat nuc transl	NPY Y1 blocker	NPY-Y1 ant conf	NPY-Y2 antag ct
CCN(CC)CCNCc1cc(Cl)ccc1OCc1ccccc1F	/	4	-22	4	-1	24*	12	14
COc1ccc2c(c1OC)C(=O)N(C(C)C(=O)O)C2=O (centres undefined)	10	-17	-51	4	/	16	/	/
CCN(CC)S(=O)(=O)c1ccc2[nH]cc(C(=O)NCCCN3CCCCC3)c(=O)c2c1	2	-2	-7	8	-2	-4	/	/
COc1ccccc1CCNC(=O)CSc1ccc(-c2ccco2)nn1	/	1	-16	2	1	22*	2	2
CN1CCN(c2ccccc2NC(=O)COc2ccccc2)CC1	12	2	-26	2	3	21*	6	7
CCN(CC)CCCNc1nc2ccccc2[nH]1	1	-4	-4	2	-1	30*	1	0
Cc1ccc(C(=O)NCC(=O)OC(C)C(=O)Nc2ccc(N3CCOCC3)cc2)s1 (centres undefined)	/	0	-13	/	0	/	/	/
C/C(=N\Nc1cccc(C(F)(F)F)c1)c1ccc(O)cc1	/	6	13	5	1	-5	/	/
O=C(Nc1ccc(-c2cn3ccccc3n2)cc1)c1cccs1	/	-8	-6	5	-2	1	/	/
CCCCNc1nc2ccccc2n1CC(=O)Nc1c(C)cccc1CC	10	7	-35	2	-1	31*	20	14
CCOC(=O)c1c(NC(C)=O)sc2c(OCC(O)CNC(C)(C)C)c(Br)ccc12 (centres undefined)	/	-108	-198	82	-2	122*	98*	115*
Cc1nc(NC(=O)c2ccc(F)cc2)sc1C(=O)Nc1ccc2c(c1)CCC2	2	2	12	1	/	1	/	/
COC(=O)c1ccc(Cn2cnc3c(cnn3-c3ccc(C)c(C)c3)c2=O)o1	17	-17	-20	3	0	27*	12	9
